High-throughput results from PubChem BioAssay.
This is a sample that favours compounds with a hit; in the whole collection about 2.9% have one here.
Apaf1 inhib – blocks human Apaf-1 apoptosome activity; O14727; reconstituted apoptosome caspase-3 activity, DEVD-Rh110 fluorescence; inhibition, % at 20 µM; hit rate 0.71% among 330,000; active = inhibition of at least 40% at 20 µM
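Medium: Hepes buffer, pH 7.5 / System: biochemical Apaf-1 apoptosome reconstitution / Measured by: Rh110 fluorescence, excitation 480 nm, emission 540 nm / Times: compound with Apaf-1, dATP, procaspase-3 30 min, then 50 min reaction, room temperature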
SENP8 block-1 – blocks the human protease SENP8. hit rate 1.2% among 330,000. purified SENP8, Z-RLRGG-aminoluciferin cleavage, luminescence. Q96LD8. inhibition, % at 10 µM. AID 2540; in the data active = inhibition above about 50%
Target sequence (Q96LD8 whole entry, looked up): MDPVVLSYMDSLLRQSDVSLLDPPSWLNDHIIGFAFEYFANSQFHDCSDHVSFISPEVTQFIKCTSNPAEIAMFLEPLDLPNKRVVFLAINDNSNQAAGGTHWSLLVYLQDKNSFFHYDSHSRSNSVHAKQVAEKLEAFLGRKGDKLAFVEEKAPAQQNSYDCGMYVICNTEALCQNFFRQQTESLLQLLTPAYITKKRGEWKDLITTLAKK
SENP1 inh – blocks the human SENP1 SUMO protease catalytic domain. AID 624204. inhibition, % at 10 µM. Q9P0U3. hit rate 0.21% among 360,000. recombinant SENP1 catalytic domain, CyPet-SUMO1-YPet FRET cleavage;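 active = inhibition at least 30% at 10 µM, raw YFP signal under a set limit, fluorescence ratio 0.5 to 1.5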
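Controls: no-enzyme wells low, DMSO-plus-enzyme wells high control. Test system: human recombinant His6-tagged SENP1 catalytic domain enzyme. Reagent: SFCypet-SUMO1-SFYpet FRET protein substrate, 25 nM final. Doses: one dose per compound, 10 µM, 0.5% DMSO. Detection: FRET, CFP and YFP emission. Timing: 50 min reaction at room temperature.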
SENP6 block – blocks the human protease SENP6 | Recombinant SENP6 catalytic domain, aminoluciferin luminescence | inhibition, % at 10 µM | hit rate 1.8% among 330,000 | AID 2599;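 active = inhibition above about 50% at the single tested dose, limit read from the data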
SENP7 inh – blocks the human protease SENP7 | Q9BQF6 | recombinant SENP7, Z-RLRGG-aminoluciferin luminescence, 40 min | inhibition, % at 5 µM | hit rate 1.5% among 330,000;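 active = inhibition above about 50% at the single test dose, limit read from the data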
Target sequence (Q9BQF6 706-1050 limits assumed): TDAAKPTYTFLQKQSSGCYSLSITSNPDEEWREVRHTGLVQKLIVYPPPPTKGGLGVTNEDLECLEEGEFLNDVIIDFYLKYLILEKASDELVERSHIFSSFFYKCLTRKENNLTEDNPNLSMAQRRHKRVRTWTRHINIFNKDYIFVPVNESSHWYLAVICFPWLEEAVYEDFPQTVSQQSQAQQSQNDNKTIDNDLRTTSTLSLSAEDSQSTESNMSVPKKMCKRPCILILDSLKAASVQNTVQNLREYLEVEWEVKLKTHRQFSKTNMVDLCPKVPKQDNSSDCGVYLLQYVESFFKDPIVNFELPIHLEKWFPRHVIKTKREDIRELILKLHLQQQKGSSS
SENP8 block-2 – blocks human SENP8 cleavage of Nedd8 substrate; inhibition, % at 20 µM; Q96LD8; hit rate 0.64% among 360,000; recombinant SENP8, Nedd8 substrate fluorescence; in the data active = inhibition mostly above about 40%, no sharp cut-off; inactive = mostly below about 27%
SENP8 conf – confirmation of human SENP8 protease inhibitors; hit rate 40% among 6,200; Recombinant SENP8, Z-RLRGG-aminoluciferin luminescence, 60 min; inhibition, % at 12.5 µM; AID 488912; shares compounds with SENP7 inh;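 active = mean inhibition across replicates above about 50%, limit read from the data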
SENP6 conf – human SENP6 inhibition, confirmed | shares compounds with SENP7 inh | inhibition, % at 12.5 µM | recombinant SENP6, Z-RLRGG-aminoluciferin luminescence | hit rate 58% among 6,200
SENP7 conf – confirmation of human SENP7 protease inhibitors; inhibition, % at 12.5 µM; hit rate 69% among 6,200; recombinant SENP7, Z-RLRGG-aminoluciferin luminescence, 40 min; shares compounds with SENP7 inh
Casp3 select – inhibits human caspase-3 in SENP selectivity test | purified caspase-3, Z-DEVD-aminoluciferin luminescence, 60 min | hit rate 60% among 6,200 | AID 488918 | inhibition, % at 12.5 µM | shares compounds with SENP7 inh;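 active = mean inhibition above about 50%, limit read from the data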
Luc interf – interferes with luciferase luminescence in SENP counter-screen; Pre-incubated SENP8/Z-RLRGG-aminoluciferin, luciferase luminescence interference; hit rate 39% among 6,200; inhibition, % at 12.5 µM; shares compounds with SENP7 inh; AID 488919;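 active = mean inhibition above about 50% when retested at one dose, limit read from the data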
Large screens that a line does not name were inactive (follow-up assays come after a bar, where shown).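 Rule for the calls, unless noted: active = mean inhibition above about 50% in the one-dose retest (limit read from the data); inactive = the rest.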

COc1nc(C)ccc1-c1noc(-c2ccco2)n1	SENP6 block 70.4, SENP7 inh 60.6 | SENP8 conf 50.9 | SENP6 conf 57.2 | SENP7 conf 84.8 | Casp3 select 68.6 | Luc interf inactive
COc1cccc(C(=O)Oc2ccc(/C=N/Nc3ccc(C(=O)O)cc3)cc2OC)c1	SENP6 block 52 | SENP8 conf 57 | SENP6 conf inactive | SENP7 conf 66 | Casp3 select inactive | Luc interf inactive
O=C(O)c1ccc(COc2c(F)c(F)cc(F)c2F)cc1	SENP6 block 80 | SENP8 conf 66 | SENP6 conf 67 | SENP7 conf 90 | Casp3 select 90 | Luc interf 79
Cc1noc(NS(=O)(=O)c2ccc(NC(=O)Nc3ccc(Cl)c(Cl)c3)cc2)c1C	SENP8 block-1 81.7, SENP6 block 86.2 | SENP8 conf 89.0 | SENP6 conf 89.0 | SENP7 conf 95.0 | Casp3 select 50.7 | Luc interf 85.4
CCOC(=O)CCS(=O)(=O)c1ccc(-c2ccc(S(=O)(=O)CCC(=O)OCC)cc2)cc1	SENP7 inh 58 | SENP8 conf inactive | SENP6 conf inactive | SENP7 conf inactive | Casp3 select inactive | Luc interf inactive
N/C(=N\OC(=O)c1ccco1)c1ccc(Br)cc1	SENP8 block-1 74, SENP6 block 93, SENP7 inh 76 | SENP8 conf 84 | SENP6 conf 83 | SENP7 conf 97 | Casp3 select 75 | Luc interf 73
CC1CCCC(NC(=O)c2cccc(S(=O)(=O)N3CCOCC3)c2)C1C (stereo unspecified)	none (no result: Apaf1 inhib, SENP8 block-1, SENP6 block, SENP7 inh)
Fc1ccc2nc(N3CCCC3)sc2c1	SENP7 inh 56.4 | SENP8 conf inactive | SENP6 conf inactive | SENP7 conf 84.9 | Casp3 select 69.1 | Luc interf inactive
CCCc1ccc(C(=O)O/N=C(\N)c2ccccn2)cc1	SENP8 block-1 97, SENP6 block 100, SENP7 inh 100 | SENP8 conf 97 | SENP6 conf 100 | SENP7 conf 102 | Casp3 select 98 | Luc interf 78
COc1ccccc1NC(=O)C(=O)Nc1ccc2c(c1)N(C(=O)C1CC1)CCC2	SENP7 inh 56 | SENP8 conf inactive | SENP6 conf inactive | SENP7 conf inactive | Casp3 select inactive | Luc interf inactive
COc1cccc2cc(-c3nnc(-c4ccccc4)o3)c(=O)oc12	SENP8 block-1 73.8, SENP6 block 92.1, SENP7 inh 89.9 | SENP8 conf inactive | SENP6 conf inactive | SENP7 conf inactive | Casp3 select inactive | Luc interf inactive
Cc1cnc(NC(=O)c2cc3c(s2)CCCC3)s1	SENP8 block-1 81, SENP6 block 88, SENP7 inh 85 | SENP8 conf 88 | SENP6 conf 88 | SENP7 conf 97 | Casp3 select 79 | Luc interf 56
C/C(=N\NC(=O)c1cc(C)[nH]n1)c1cccs1	none
COc1ccc(Cl)cc1NC(=O)CN(C)C(=O)c1cccc2cccnc12	none
Cc1ccccc1-c1nnc(SCc2ccccc2F)o1	SENP6 block 57.5 | SENP8 conf inactive | SENP6 conf inactive | SENP7 conf 72.7 | Casp3 select inactive | Luc interf inactive
CCNC(=S)NNC(=O)c1cc(-c2cccc(OCC)c2)nc2ccccc12	none
COc1ccc(O)c(/C=N/N2CCCCC2)c1	SENP8 block-1 77, SENP6 block 80, SENP7 inh 83 | SENP8 conf 78 | SENP6 conf 80 | SENP7 conf 96 | Casp3 select 88 | Luc interf 69
CCCCNC(=O)c1ccc(NC(=O)CC2SC(N3CCCC3)=NC2=O)cc1 (stereo unspecified)	none
COc1cc(CN2C(=O)C(CCc3ccccc3)ON=C2c2cnccn2)cc(OC)c1 (stereo unspecified)	none (no result: Apaf1 inhib, SENP8 block-1, SENP6 block, SENP7 inh)
CCc1ccc(/C=C2/SC(=S)N(CCC(=O)Nc3cccc(C(=O)O)c3)C2=O)cc1	SENP8 block-1 79.2, SENP7 inh 52.3, SENP8 block-2 21.4 | SENP8 conf inactive | SENP6 conf inactive | SENP7 conf inactive | Casp3 select inactive | Luc interf inactive
COC1OC(COCc2ccccc2)C(N)C(OCc2ccccc2)C1OCc1ccccc1 (stereo unspecified)	none (no result: Apaf1 inhib, SENP8 block-1, SENP6 block, SENP7 inh)
CCOC(=O)Cn1c(COc2ccccc2OC)[n+](C)c2ccccc21	none
c1ccc(-c2nc(-c3ccccn3)no2)cc1	SENP8 block-1 94.7, SENP6 block 96.2, SENP7 inh 100.6 | SENP8 conf 97.9 | SENP6 conf 99.1 | SENP7 conf 102.7 | Casp3 select 98.9 | Luc interf 96.6
CCOC(=O)Cc1csc(NC(=O)c2cc3c(s2)CCCC3)n1	none
Nc1ccc(C(=O)O)cc1	none
COc1ccc(C(=O)CSc2ccc(-c3ccccc3)nn2)cc1	none
CC1=C(C)C(=O)N(c2ccccn2)C1=O	none
Cc1ccc2c(c1)NC(=O)c1cccnc1N2	SENP6 block 52.3 | SENP8 conf inactive | SENP6 conf inactive | SENP7 conf 65.1 | Casp3 select 63.1 | Luc interf inactive
O=C(NC(=S)Nc1ccc2c(c1)OCCO2)c1ccccc1	SENP6 block 76 | SENP8 conf 59 | SENP6 conf 61 | SENP7 conf 88 | Casp3 select 54 | Luc interf 59
Cc1cc2c(cc1C)-n1nnnc1C(N(C)CCc1ccccc1)C(=O)N2 (stereo unspecified)	none (no result: Apaf1 inhib, SENP8 block-1, SENP6 block, SENP7 inh)
COc1ccc(Cc2nc3ccc(C(=O)NC(C)C)cc3o2)cc1	none (no result: Apaf1 inhib, SENP8 block-1, SENP6 block, SENP7 inh)
CCc1cc(-c2nnn(CCC3COCCO3)c2C(C)(C)O)ccc1-c1cn(CCc2c[nH]c3ccccc23)nn1 (stereo unspecified)	none (no result: Apaf1 inhib, SENP8 block-1, SENP6 block, SENP7 inh)
O=C(Nc1ccc(F)c(Cl)c1)c1cc(C2CCCCN2C(=O)CCc2ccccc2)on1 (stereo unspecified)	none (no result: Apaf1 inhib, SENP8 block-1, SENP6 block, SENP7 inh)
